MrgX1 PAM: allosterically activates human MrgX1 receptor signaling; Q96LB2; B-score at 10 µM; 310,000 tested, 0.63% active; MrgX1-HEK293, Fluo-4 calcium flux, FDSS; hits give high values;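 active = plate-corrected calcium response at least 3 library SD above typical, normal starting fluorescence, not activating the receptor alone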;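 also: compound read alongside a low EC10 to EC30 dose of BAM8-22 agonist; peak minus trough fluorescence over baseline measured at the second addition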
Target sequence (Q96LB2 whole entry, looked up): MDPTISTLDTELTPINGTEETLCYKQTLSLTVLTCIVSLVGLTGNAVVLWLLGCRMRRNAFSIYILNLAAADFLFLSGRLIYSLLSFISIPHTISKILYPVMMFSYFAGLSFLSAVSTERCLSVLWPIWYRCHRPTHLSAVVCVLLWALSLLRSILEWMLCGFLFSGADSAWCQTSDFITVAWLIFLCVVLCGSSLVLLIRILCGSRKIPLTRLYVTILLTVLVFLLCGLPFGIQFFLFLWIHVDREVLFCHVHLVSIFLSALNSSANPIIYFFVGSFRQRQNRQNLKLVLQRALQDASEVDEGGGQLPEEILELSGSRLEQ
RGS4 pot: potentiators or activators of RGS4; HEK293 M3R/inducible RGS4, carbachol calcium flux Fluo4; hits give low values; B-score at 10 µM; 310,000 tested, 0.92% active; AID 463111;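 active = B-score of the integrated calcium signal more than 4 SD below the library mean, with starting fluorescence not abnormally high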;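 also: negative B-score means reduced calcium response which marks RGS4 activation or potentiation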
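Detection: kinetic calcium fluorescence imaging with Fluo4-AM dye, 2 µM / Material: HEK293 cells with stable M3R and inducible RGS4 / Schedule: recording 10 s baseline at 1 Hz, 100 s post-agonist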
MrgX1 agonist: activates human MrgX1 receptor signaling | AID 588627 | 310,000 tested, 0.44% active | B-score at 10 µM | Q96LB2 | MrgX1-HEK293 cells, Fluo-4 calcium fluorescence, agonist mode; hits give high values;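 active = calcium response B-score plate-corrected fluorescence ratio at least 3 library SD, with starting fluorescence B-score inside 5 SD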
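Material – MrgX1-expressing HEK293 cells · Input – 15,000 cells seeded per well · Dosing – compound as first of three additions · Times – overnight seeding, then 1 h dark dye loading · Measured by – kinetic Fluo-4 NW fluorescence of intracellular calcium · Read-out – B-scored fluorescence response ratio · Benchmarks – positive and negative control wells on each plate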
RGS4 block: human RGS4 inhibition; P49798; HEK293 M3R/RGS4 inducible, Fluo-4 calcium flux; hits give high values; triggered by carbachol at its EC20; B-score at 10 µM; 310,000 tested, 0.45% active;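 active = B-score, a plate-corrected calcium signal, over three deviations above library mean, with baseline fluorescence within five deviations of library mean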;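 also: RGS4 expression induced by doxycycline in cells with stable M3 receptor; B-score is computed from the integrated fluorescence ratio over baseline after carbachol; higher B-score means a larger calcium signal and so more RGS4 inhibition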
PHOSPHO1 inh: blocks human PHOSPHO1 phosphatase activity | Q8TCT1 | recombinant PHOSPHO1, absorbance phosphatase assay | inhibition, % at 13.3 µM | 290,000 tested, 1.1% active; in the data active = inhibition above about 60%
MrgX1 antag: blocks BAM8-22 activation of human MrgX1 receptor; MRGX1-HEK293 calcium flux, Fluo-4, BAM8-22 antagonism; hits give low values; B-score at 10 µM; 310,000 tested, 1.3% active; AID 588676;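 active = calcium-response B-score plate-corrected more than 3 library SD below zero, starting fluorescence within 5 deviations, no agonist response on first addition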;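 also: peak minus trough fluorescence over baseline after final BAM8-22 challenge near maximal dose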
Of the large screens only hits and unclear results are named; the others gave an inactive call. Rows were chosen to be rich in hits. Some 4.5% of all compounds tested hit in one or more screens of this group.

Cc1ccc(NC(=O)CSc2ccc(-c3ccccn3)nn2)c(C)c1	none
CCn1c(SCC(=O)Nc2ccc(N(C)C)cc2)nnc1-c1cccc(C)c1	PHOSPHO1 inh 78.9
CCOc1ccc(C(=O)C2CCN(C(=O)c3ccc([N+](=O)[O-])cc3)CC2)cc1	none
c1cc2c3c(cccc3c1)NC1(CCC3(CC1)Nc1cccc4cccc(c14)N3)N2	MrgX1 PAM 7.03, RGS4 pot -8.22
O=C(OCC(=O)N(Cc1ccccc1)Cc1ccccc1)c1ccccc1NCCO	RGS4 pot -9.3 (no result: PHOSPHO1 inh)
COc1ccc(S(=O)(=O)N2CCCC(N(C)CCc3ccccc3)C2)cc1OC (stereo not drawn)	none (no result: PHOSPHO1 inh)
CCNCc1ccccc1OCc1ccccc1	PHOSPHO1 inh 69
CN(C)CCNC(=O)C(=O)Nc1cc2c3c(c1)CCN3C(=O)CC2	none
O=C1C(Cl)=C(N2CCCCCC2)C(=O)N1c1ccc(Br)cc1	none
CNC(=O)C(Sc1nc(C)nc2c1oc1ccccc12)C(C)=O (stereo not drawn)	PHOSPHO1 inh 88
Cc1cc(-n2cccn2)ccc1CN1CCN(CC(C)C)C(CCO)C1 (stereo not drawn)	RGS4 pot -7.3
COc1cc2cc3c(N)c(C(=O)NCc4ccco4)sc3nc2cc1OC	PHOSPHO1 inh 72
O=C(c1ccco1)N1CCN(Cc2nc(Cc3ccccc3)no2)CC1	PHOSPHO1 inh 60.1
CN1CCc2c(sc(NC(=O)c3ccc(S(=O)(=O)N4CCCCCC4)cc3)c2C(N)=O)C1	MrgX1 agonist 31.6
CC(C(=O)O)N(c1ccccc1Cl)S(C)(=O)=O (stereo not drawn)	none (no result: RGS4 pot, RGS4 block, PHOSPHO1 inh)
O=C(c1c(F)cccc1F)N1CCCC(c2nc(-c3ccc(F)cc3)no2)C1 (stereo not drawn)	PHOSPHO1 inh 62
COc1ccc(S(=O)(=O)N2CCCC2CNC(=O)C(=O)NC2CCCCCC2)cc1 (stereo not drawn)	none (no result: PHOSPHO1 inh)
N#Cc1cnn(-c2ccccc2)c1NC(=O)CN1CCN(c2ccccc2)CC1	none
Cc1ccc(C(=O)c2c(C)oc3c2C(=O)C(=O)c2ccccc2-3)cc1	RGS4 pot -7.47
Cc1nn(CCC(=O)O)c2nc(-c3cccnc3)cc(C(F)(F)F)c12	none
O=C(c1ncn[nH]1)N1CCN(c2nc(-c3ccccc3)cs2)CC1	PHOSPHO1 inh 99
Cc1cc(NS(=O)(=O)c2ccc(NC(=S)NC(=O)c3ccc(F)cc3)cc2)no1	none
O=C(C[n+]1cc(Br)cc(Br)c1)c1ccc(-c2ccccc2)cc1	none
Cc1csc(SCC(=O)NC(=O)NC2CCCC2)n1	none
OCCC1CN(C2CCN(c3ccccc3)CC2)CCN1Cc1ccc(F)c(F)c1 (stereo not drawn)	none
C[n+]1cccc(C(=O)NNC(=O)C23CC4CC(CC(C4)C2)C3)c1	none
Cc1cc(NS(=O)(=O)c2ccc(NC(=S)NC(=O)c3cccc(S(=O)(=O)N(C)C)c3)cc2)no1	MrgX1 PAM 14
CC(C)(C)c1oc(C(=O)O)cc1CN1CCOCC1	none
Cc1ccc(N2CC(O)(c3cccs3)[N+]3=C2CCCC3)cc1 (stereo not drawn)	PHOSPHO1 inh 61
NC(=O)C[n+]1cccc2ccccc21	PHOSPHO1 inh 93.8
COc1ccc(-c2cc(C(=O)N(C)Cc3ccccc3F)c3ccccc3n2)cc1OC	RGS4 pot -8.2
CCOC(=O)COc1ccc2ccccc2c1/C=C/[N+](=O)[O-]	none
O=C(O)CCC(=O)NNC(=O)c1ccc(Br)cc1	MrgX1 antag -9.3
CCN(CC)CCNC(=O)CCc1c(C)nc2c(c(C)nn2-c2ccc(C)c(C)c2)c1C	RGS4 pot -7
NC(=O)/C(=C\c1cccnc1)NC(=O)c1ccccc1	none
Cn1c(Sc2ccccc2Cl)c(C=O)c2ccccc21	RGS4 pot -8.5
O=C(C[n+]1cccc2ccccc21)c1ccc(Br)cc1	none
Cc1ccccc1Cn1ccc(NC(=O)c2cnn3c(C(F)(F)F)cc(-c4ccco4)nc23)n1	RGS4 pot -7.5
C=CCc1cccc2cc(C(=O)Nc3cccc(C(=O)O)c3)c(=O)oc12	MrgX1 PAM 7.6
